This is a sample that favours compounds with a hit; in the whole collection about 2% have one here.
PvdQ acylase: P. aeruginosa PvdQ acylase inhibitors, primary screen, biochemical, fluorescence, plate reader and imaging, single point | 340,000 compounds, 0.063% hits | inhibition, % at 10 µM | AID 488965, 2010 | purified PvdQ acylase | PvdQ acylase [Pseudomonas aeruginosa LESB58]; in the data active = inhibition above about 30%, passing the limit was not always enough
VIM-2 inh: VIM-2 metallo-beta-lactamase inhibitors, primary screen, biochemical, epi-absorbance readout, Pseudomonas aeruginosa enzyme. purified VIM-2, nitrocefin hydrolysis, epi-absorbance fluorescence. inhibition, % at 5.6 µM. 290,000 compounds, 0.89% hits. AID 1527, 2009;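 active = inhibition above the mean of all tested compounds plus 3 SD, cutoff set per screening run, cut at about 7.5% in these data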;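 note: red hydrolysis product quenches plate fluorescence so inhibitors raise well fluorescence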
IMP-1 inhibitor: IMP-1 metallo-beta-lactamase inhibitors, primary screen, biochemical, epi-absorbance readout, Pseudomonas aeruginosa enzyme; metallo-beta-lactamase IMP-1 (Pseudomonas aeruginosa); purified IMP-1, nitrocefin hydrolysis, epi-absorbance fluorescence; inhibition, % at 5.6 µM; 290,000 compounds, 0.45% hits; AID 1556, 2009;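 active = inhibition above the mean plus 3 SD of all compounds in the same screening run, cut at about 4.5% in these data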
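System: purified recombinant IMP-1 beta-lactamase. Medium: Zinc- and detergent-supplemented HEPES buffer, pH 7.1. Compound: one 5.6 µM dose […]. Schedule: 15 min preincubation plus 25 min reaction at 25 °C. Technique: Epi-absorbance fluorescence, 480 nm excitation, 530 nm emission.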
MIN6 prolif-1: inducers of MIN6 beta-cell proliferation, primary screen, ATP luminescence, uHTS; MIN6 cells proliferation, ATPlite luminescence, 48 h; cells starved in 0.2% serum; 100% = growth in 10% serum; proliferation, % at 10 µM; 330,000 compounds, 0.29% hits; AID 2380, 2010;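 active = compounds whose signal lies at least 3.5 SD above the mean of all wells on their plate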
ATG4B inh: ATG4B protease inhibitors, primary screen, biochemical, fluorescence, uHTS. ATG4B cleavage of LC3-PLA2, NBD-HPC fluorescence, 1 h. inhibition, % at 8.33 µM. 340,000 compounds, 0.51% hits. AID 504462, 2011; in the data active = inhibition above about 40%
Target sequence (Q9Y4P1 whole entry, looked up): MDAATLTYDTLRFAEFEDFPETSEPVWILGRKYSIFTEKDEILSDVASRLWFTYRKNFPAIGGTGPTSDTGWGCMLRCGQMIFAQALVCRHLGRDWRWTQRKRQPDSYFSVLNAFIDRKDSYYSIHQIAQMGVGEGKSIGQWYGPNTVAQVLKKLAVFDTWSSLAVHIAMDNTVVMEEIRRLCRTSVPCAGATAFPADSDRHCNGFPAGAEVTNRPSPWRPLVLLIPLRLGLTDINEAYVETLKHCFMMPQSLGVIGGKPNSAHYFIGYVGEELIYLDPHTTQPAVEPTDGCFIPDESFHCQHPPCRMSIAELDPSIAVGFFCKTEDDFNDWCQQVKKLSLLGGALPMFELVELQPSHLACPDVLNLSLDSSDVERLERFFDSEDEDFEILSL
HKDC1 inh: HKDC1 hexokinase inhibitors, primary screen, biochemical, fluorescence, uHTS. recombinant HKDC1, G6PDH/diaphorase resazurin coupled fluorescence. inhibition, % at 20 µM. 340,000 compounds, 0.16% hits. AID 493160, 2011;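 active = inhibition above about 35% when tested at 20 µM, limit read from the data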
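Material – in-house recombinant HK5 (HKDC1) enzyme · Quantity – HKDC1 at 5 µg/mL · Buffer or medium – pH 8.0 Tris buffer with 10 mM MgCl2 · Reagent – glucose with 1 mM ATP · Dosing – single 20 µM dose · Times – reaction time 90 min, room temperature, protected from light · Technique – resorufin fluorescence at 613 nm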
MIN6 prolif-2: inducers of beta-cell proliferation in MIN6, confirmation, MIN6 cells, mouse. ATPlite luminescence, 48 h; cells kept in 0.2% serum; scaled between 0.2% and 10% serum. shares compounds with MIN6 prolif-1. 920 tested, under 10 active. proliferation increase, % at 50 µM;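 active = proliferation increase above 40% at any of the four tested concentrations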
Of the large screens only hits and unclear results are named; the others gave an inactive call (follow-up assays come after a bar, where shown).

COc1ccc(NC(=O)c2ccccc2NS(=O)(=O)c2ccc(C)cc2)c([N+](=O)[O-])c1	MIN6 prolif-1 6.2 | MIN6 prolif-2 inactive
CCOc1ccccc1NC(=O)Cc1coc2ccc(C)cc12	none
C=CCN1C(=O)/C(=C2/Sc3ccccc3N2CCCS(=O)(=O)O)SC1=S	MIN6 prolif-1 6.4 | MIN6 prolif-2 inactive
CCN(CC)CCP(=O)(c1ccccc1)c1ccccc1	MIN6 prolif-1 4.6 | MIN6 prolif-2 inactive
NC(=O)C1CCN(CC(=O)Nc2ccccc2Sc2ccccc2)CC1	MIN6 prolif-1 7.1 | MIN6 prolif-2 inactive
CCN1C(=O)[C@H]2[C@H]3CN=C(SCc4ccc(C)cc4)N3[C@@](Cc3ccccc3)(C(=O)OC)[C@H]2C1=O	none (no result: VIM-2 inh, IMP-1 inhibitor, MIN6 prolif-1)
CCS(=O)(=O)c1ccc(Sc2nncn2C)c([N+](=O)[O-])c1	MIN6 prolif-1 7.7 | MIN6 prolif-2 inactive
CC(=O)c1ccc(N2CCN(C(=S)Nc3ccc(Oc4ccccc4)cc3)CC2)cc1	none
COc1ccc(CNC(=O)c2cc(SC)ccc2Cl)cc1OC	none
O=C(N/N=C/c1ccccn1)c1ccc2nc[nH]c2c1	MIN6 prolif-1 7.8 | MIN6 prolif-2 inactive
O=C(CNC(=O)c1ccccc1Cl)N/N=C/C=C/c1ccccc1	none
CCCn1c(SCC(=O)c2c(C)[nH]c(C)c2C(=O)OCC)nc2ccccc21	MIN6 prolif-1 6.8 | MIN6 prolif-2 inactive
Cn1nc(OCC(=O)O)cc1C(F)(F)F	MIN6 prolif-1 6.3 | MIN6 prolif-2 inactive
O=C(C=Cc1cccs1)c1ccc(Cl)s1	none (no result: VIM-2 inh, IMP-1 inhibitor, MIN6 prolif-1)
COc1ccc(C(=O)C(=O)c2ccc(OCCO)cc2)cc1	none (no result: VIM-2 inh, IMP-1 inhibitor)
CC(=O)c1ccc(OCC(=O)Nc2ccc(N3CCCCC3)cc2)cc1	none (no result: VIM-2 inh, IMP-1 inhibitor)
O=C(O)CCCN1C(=O)/C(=C\c2ccccc2OCc2ccccc2)SC1=S	none
CCCN1CCc2c(sc(NC(=O)c3ccc(S(=O)(=O)N4CCN(C(=O)OCC)CC4)cc3)c2C(N)=O)C1	none
N#Cc1ccccc1Cn1c(=O)n(-c2ccc(CC(=O)NCc3ccco3)cc2)c(=O)c2sccc21	none
COC(=O)CNC(=O)COC(=O)/C=C/c1ccc2ccccc2n1	MIN6 prolif-1 10 | MIN6 prolif-2 inactive
NCC1OC(n2cnc3c(N)ncnc32)CC1O (stereo not drawn)	none (no result: VIM-2 inh, IMP-1 inhibitor, MIN6 prolif-1)
CN(C)S(=O)(=O)c1cccc(NC(=O)COC(=O)CCc2nc3ccccc3s2)c1	MIN6 prolif-1 6.7 | MIN6 prolif-2 inactive
COc1ccccc1CCC(=O)N(Cc1ccccc1)c1c(N)n(Cc2ccccc2)c(=O)[nH]c1=O	none
N#Cc1c2c(c(NCCN3CCOCC3)n3c1nc1ccccc13)CCCC2	MIN6 prolif-1 7.5 | MIN6 prolif-2 inactive
O=C1c2ccccc2NC(c2ccc(O)c(O)c2)N1c1ccccc1Cl (stereo not drawn)	none
CC1(c2ccc3c(c2)OCO3)NC(=O)N(CC(=O)Nc2ccccc2[N+](=O)[O-])C1=O (stereo not drawn)	MIN6 prolif-1 14 (no result: VIM-2 inh, IMP-1 inhibitor) | MIN6 prolif-2 inactive
C=CCN1C(=O)/C(=C\C=C2\N(C)c3ccccc3C2(C)C)SC1=S	none
OCCC1CN(Cc2ccccc2O)CCN1CCc1ccccc1 (stereo not drawn)	MIN6 prolif-1 7.9 | MIN6 prolif-2 inactive
Cn1c(=N)n(CC(=O)O)c2ccccc21	MIN6 prolif-1 5.8 | MIN6 prolif-2 inactive
Cc1ccc(Nc2nc(NCC3CCCO3)nc(N)c2[N+](=O)[O-])cc1C (stereo not drawn)	MIN6 prolif-1 0.0 | MIN6 prolif-2 inactive
COC(=O)c1nnn(-c2nonc2N)c1CSc1nnc(N)s1	none
Fc1ccccc1NC(=S)N1CCN(Cc2ccc3c(c2)OCO3)CC1	MIN6 prolif-1 7.4 | MIN6 prolif-2 inactive
Cc1nc(-n2[nH]c3c(c2=O)CCCC3)[nH]c(=O)c1Cc1ccccc1	none
CC(C)Cn1c(N)c(C(=O)COC(=O)/C=C/c2ccccc2)c(=O)n(C)c1=O	none (no result: VIM-2 inh, IMP-1 inhibitor)
COc1ccc(CSCCNC(=S)Nc2ccccc2)cc1Cl	none
CCOC(=O)c1cnc2c(cnn2C)c1NCc1ccc(OC)cc1	none
O=C(c1ccc(-n2cncn2)c([N+](=O)[O-])c1)N1CCN(S(=O)(=O)c2ccccc2F)CC1	none (no result: VIM-2 inh, IMP-1 inhibitor)
CC(C)CCNC(=O)CN(C(=O)CCC(=O)Nc1ccccn1)c1ccc2c(c1)OCO2	none
Cc1cccc(-c2nc3c(c(SCC(=O)N4CCCC4)n2)COC(C)(C)C3)c1	none
O=S(=O)(c1cnccc1N1CCN(/N=C/c2ccccc2)CC1)N1CCCCC1	MIN6 prolif-1 5.6 | MIN6 prolif-2 inactive
COc1ccc(Cl)cc1C(=O)OCC(=O)NCCNC(=O)COC(=O)c1cc(Cl)ccc1OC	MIN6 prolif-1 9.7 | MIN6 prolif-2 inactive
Cc1cc(C)nc(NS(=O)(=O)c2ccc(NC(=O)CCN3C(=O)c4ccccc4C3=O)cc2)n1	MIN6 prolif-1 8.2 | MIN6 prolif-2 inactive
COc1ccc(NC(=O)c2ccc(S(=O)(=O)N3CCOCC3)o2)cc1	none
CCCCCOC(=O)C1=C(C)N(C)C(=O)NC1c1cc(Br)c(O)c(OC)c1 (stereo not drawn)	none
CCOc1ccc2nc(SCC(=O)N3CCCCCC3)c(C#N)cc2c1	MIN6 prolif-1 5.3 | MIN6 prolif-2 inactive
CCCCOCCCn1c(-c2ccco2)nc2nc3ccccc3nc21	MIN6 prolif-1 7.8 | MIN6 prolif-2 inactive
Cc1cnc(C(=O)OCC(=O)Nc2cc(-c3ccccc3)nn2-c2ccccc2)cn1	MIN6 prolif-1 11 (no result: VIM-2 inh, IMP-1 inhibitor) | MIN6 prolif-2 inactive
O=C(Nc1cccc(Cl)c1)Nc1ccnc(-c2cccnc2)n1	MIN6 prolif-1 11 | MIN6 prolif-2 inactive
CCN(CC)C(=O)CN1C(=O)C2CC=C(Cl)CC2C1=O (stereo not drawn)	MIN6 prolif-1 6.9 | MIN6 prolif-2 inactive
Cc1cc(C(=O)OCC(=O)NCCN2C(=O)CSC2=O)ccc1[N+](=O)[O-]	MIN6 prolif-1 9.7 (no result: VIM-2 inh, IMP-1 inhibitor) | MIN6 prolif-2 inactive
C/C(=N/Nc1ncc(C(F)(F)F)cc1Cl)c1ccncc1	MIN6 prolif-1 7.8 | MIN6 prolif-2 inactive
O=C(c1ccc2c3c(cccc13)CC2)N1CCOCC1	MIN6 prolif-1 5.3 | MIN6 prolif-2 inactive
COC(=O)c1cc2c(cc1N)OCCO2	none
